The list is not random: actives were taken first. Their share in the collection is about 1.8%.
SKN-1 inh – suppressors of acrylamide-induced Pgst-4::GFP reporter in worms, primary screen, SKN-1 inhibitor project, whole organism, uHTS, GFP/RFP fluorescence ratio, strain VP596. C. elegans VP596 Pgst-4::GFP/RFP ratio, 24 h. inhibition, % at 21.8 µM. 360,000 tested, 0.49% active. AID 624304, 2012;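 active = interference check ratio from 0.5 to 1.5 plus GFP to RFP signal ratio inhibition reaching or exceeding a fixed threshold, cut at about 30% in these data, passing the limit was not always enough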
PABP polyA inh – PABP poly(A) RNA binding inhibitors, primary screen, biochemical, fluorescence polarization, uHTS | Polyadenylate-binding protein 1 (Homo sapiens), P11940 | 290,000 tested, 1% active | calls only at 35 µM;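 also: calls also rest on retests at 20 µM and on dose response follow-up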
MT1-MMP act inh – blockers of MT1-MMP proenzyme processing, primary screen, HT1080 RFP-PRO-GFP cells, GFP/RFP fluorescence; Matrix metalloproteinase-14 (Homo sapiens), P50281; GFP/RFP ratio fluorescence, overnight; percent of plate control window, DMSO zero; GFP/RFP ratio change, % at 20 µM; 360,000 tested, 0.061% active;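 active = GFP/RFP ratio change of at least 30% with cell ATP level not reduced by more than half and red fluorescence within 50% of control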
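system = RFP-PRO-GFP reporter HT1080 cells | dosing = 20 µM single dose, 1% DMSO | timing = overnight cell settling, then overnight compound exposure, 37 °C, 5% CO2 | read-out basis = GFP/RFP fluorescence ratio | controls = DMSO and RFP-L50D-GFP cell wells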
PABP1 MLLE inh – inhibitors of PABP1 MLLE–PAM2 peptide binding, primary screen, biochemical, fluorescence polarization, FITC-PAM2, GST-MLLE; inhibition, % at 20 µM; Polyadenylate-binding protein 1 (Homo sapiens), P11940; 360,000 tested, 0.36% active; in the data active = inhibition above about 35%, passing the limit was not always enough;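 also: plate controls were DMSO wells with GST-MLLE for no effect and wells lacking GST-MLLE protein for full effect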
eIF4H inh – human eIF4H binding inhibitors, primary screen, translation initiation inhibitor project, biochemical, uHTS, fluorescence polarization. 290,000 tested, 0.94% active. AID 2012, 2009. inhibition, % at 35 µM. Eukaryotic translation initiation factor 4H (Homo sapiens), Q15056. eIF4H fluorescence polarization binding assay;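 also: calls also rest on retests at 20 µM and on dose response follow-up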
* marks the source's active call; other numbers are inactive results; i = inactive; ? = inconclusive; . = no result given; + = active, no number. Unless noted, no rule for the calls is given here.

SMILES	SKN-1 inh	PABP polyA inh	MT1-MMP act inh	PABP1 MLLE inh	eIF4H inh
CC(C)CC1NC(=O)C(CC(C)C)N(CO)C1=O (stereo unspecified)	-6.8	.	2.0	8.2	.
N#C/C(=C\c1cn(-c2ccccc2)nc1-c1ccccc1)S(=O)(=O)c1ccccc1	2.4	i	0.2	-15.0	0.6
CCNC(=O)COC(=O)C1CCN(S(=O)(=O)c2ccc3c(c2)OCCO3)CC1	10.8	.	3.0	-2.8	.
Cc1ccc2c(c1)c(C)c(C)n2CC(O)Cn1nnc2ccccc21 (stereo unspecified)	60.3*	i	4.2	-29.3	7.9
Cc1cc(C)c(S(=O)(=O)NCc2cccs2)cc1C	-8.8	i	-3.2	-9.6	-14.9
CCn1c(CCC(=O)Nc2nc3c(s2)CCCC3)nc2cc(S(=O)(=O)N(C)C)ccc21	54.5*	i	-1.6	-13.6	-0.8
Cc1ccc(N=Cc2c(O)c3ccccc3oc2=O)cc1F	-3.7	i	-9.2	-11.3	-12.9
N#C/C(=C\c1ccc(N2CCOCC2)cc1)c1ccccc1	48.1*	i	-1.1	12.1	-4.9
OC[C@@H]1CN(Cc2cccc(C(F)(F)F)c2)C[C@H](n2cnc3c(NCc4ccncc4)ncnc32)O1	7.0	.	0.4	1.6	.
N#Cc1c(SCC(=O)Nc2nc3ccc(Br)cc3s2)sc2c(O)cc(=O)[nH]c12	21.1	+	-6.9	-35.2	73.1*
CC[C@@H]1Cc2[nH][nH]c(=O)c2[C@@H](c2ccc(Cl)cc2)O1	-1.8	.	1.1	.	.
O=C(COc1ccccc1)c1cn(CC(=O)N2CCOCC2)c2ccccc12	-2.0	+	-6.7	-7.0	95.4*
CCCCCc1cc(=O)[nH]c(=S)[nH]1	18.6	i	2.5	17.0	-2.9
Cc1ccccc1NC(=O)CSc1nnc(-c2ccco2)c(-c2ccco2)n1	5.3	+	-9.5	20.8	98.8*
CC(C)(C)c1ccc(NC(=O)C2=CN3CCS(=O)(=O)N=C3C=C2)cc1	6.9	.	5.0	-97.5	.
Cc1ccc(C(=O)Nc2nc3ccccc3c(=O)s2)cc1	3.4	i	3.0	46.0*	4.3
Fc1ccc(-c2nc(-c3cccs3)no2)cc1	50.8*	i	1.9	-0.8	9.9
O=C(O)c1cc(C(=O)O)cc(-c2ccc(/C=c3/sc4nc5ccccc5n4c3=O)o2)c1	.	i	.	.	55.8*
O=C(COc1cc(Cl)ccc1Cl)Nc1ccc2c(c1)CCC2	6.4	+	3.0	-12.4	64.1*
CCOC(=O)CC(=O)CSc1nc(N)c(C#N)c(-c2ccc(Cl)cc2)c1C#N	4.6	+	6.1	-5.0	114.3*
CC1OC23CCCCC2C(C#N)(C(=N)O3)C1(C#N)C#N (stereo unspecified)	22.2	i	-1.6	5.9	39.6
Cc1cccc(NC(=O)NCCN2CCCCC2)c1	38.4*	i	1.3	-2.2	4.5
O=C(NC1CCC(O)CC1)c1cc(-c2ccco2)nc2ccccc12 (stereo unspecified)	-6.7	+	-1.4	10.0	85.4*
Cc1cc(O)c(C(C)C)cc1NC(=S)Nc1cc(C(C)C)c(O)cc1C	14.1	.	-3.6	34.5	.
COC(=O)Nc1nnc(-c2ccncc2)s1	-4.3	i	-5.6	36.3*	-8.3
SMILES	SKN-1 inh	PABP polyA inh	MT1-MMP act inh	PABP1 MLLE inh	eIF4H inh
O=c1cc(-c2ccccc2)oc2ccc3ccccc3c12	36.4*	.	-4.2	10.3	.
CCOC(=O)CN1CC23C=CC(O2)C(C(=O)NCc2ccc(C)cc2)C3C1=O (stereo unspecified)	-2.6	i	1.2	7.7	-8.6
Oc1ccc(C2CNCCc3c2cc(O)c(O)c3Cl)cc1 (stereo unspecified)	5.1	.	-1.3	1.7	.
CCOC1=C2CN(S(=O)(=O)c3ccc(C)cc3)[C@@H](c3ccccc3)C[C@H]2[C@H]2C(=O)N(c3ccccc3)C(=O)[C@H]2C1	10.1	.	-2.2	48.8*	.
C=CCOc1cccn2c(N(C)C(=O)c3ccccc3F)c(CC)nc12	17.8	.	1.9	1.4	.
FC(F)(F)c1cccc(-c2nc(-c3ccncc3)no2)c1	50.1*	i	0.5	-4.9	-1.9
Cc1cc(/C=C\c2nc(O)c([N+](=O)[O-])c(=O)[nH]2)c(C)n1-c1ccccc1	5.0	i	0.2	-11.9	62.4*
Cc1cccc(C(=O)N(Cc2cccs2)C2CCS(=O)(=O)C2)c1 (stereo unspecified)	36.1*	i	-1.2	5.3	-2.0
C/C(=N\NC(=S)Nc1cccc(C)c1)c1cc2ccccc2o1	-6.9	i	4.7	43.0*	6.7
Cc1ccc(CSc2nnc(SCC(=O)N/N=C/C=C/c3ccco3)s2)cc1	1.6	i	-1.1	-82.1	84.2
Cc1nc2ccccc2cc1C(=O)N(C)Cc1ccccc1	6.2	i	-0.4	-2.5	3.3
CCc1cc(C(=O)Cc2cnn(-c3ccccc3)c2)c(O)cc1O	-17.8	i	7.5	3.6	-6.2
CN(c1ccc(OCC(=O)OCC(=O)Nc2ccccc2)cc1)S(=O)(=O)c1cccs1	3.6	+	6.5	3.0	+
CCCSc1nnc(NC(=O)CSc2sc3c(O)cc(=O)[nH]c3c2C#N)s1	8.0	+	-6.5	17.5	72.0*
Cc1ccc(C(=O)CNc2cccc([N+](=O)[O-])c2)cc1	0.8	i	2.1	41.2*	52.4
O=C1NC(=S)CN1c1ccccc1	-6.5	i	0.3	56.8*	12.9
CCCOc1ccc(C(=O)NCC(c2cccs2)N(C)C)cc1 (stereo unspecified)	0.5	i	1.5	10.6	-9.4
CCOC(=O)c1c(-c2ccc(C)o2)csc1NC(=S)NC(=O)c1ccc(F)cc1	3.6	i	0.5	45.9*	5.6
c1ccc(-c2noc(-c3ccc4ccccc4c3)n2)nc1	42.5*	i	1.2	10.8	-10.7
CCOC(=O)[C@]12CCCC=C1N(Cc1ccco1)C(=O)[C@H](CC(=O)NCc1cccc(C(F)(F)F)c1)C2	-4.0	.	-0.3	.	.
CC(C)C(OC(=O)c1nsc(Cl)c1Cl)C(=O)NCc1ccccc1 (stereo unspecified)	6.6	i	-0.4	-0.2	-5.8
C(=Nc1cccc2c(N=Cc3ccco3)cccc12)c1ccco1	23.7	i	-4.1	66.7*	?
Oc1cc2c(cc1CN1CCN(c3ncccn3)CC1)OCO2	8.7	i	-4.0	29.0	-15.6
